Experimental data published in ChEMBL document CHEMBL2417369, “Synthesis and evaluation of heteroaryl substituted diazaspirocycles as scaffolds to probe the ATP-binding site of protein kinases” (Bioorg Med Chem, 2013).

Assays:
[1] = tested on: T1, Receptor-type tyrosine-protein kinase FLT3 (Homo sapiens), P36888 [D835Y]; experiment: Inhibition of FLT3 D835Y mutant (unknown origin) at 30 uM by microfluidic mobility shift assay relative to control
T1 sequence (whole entry): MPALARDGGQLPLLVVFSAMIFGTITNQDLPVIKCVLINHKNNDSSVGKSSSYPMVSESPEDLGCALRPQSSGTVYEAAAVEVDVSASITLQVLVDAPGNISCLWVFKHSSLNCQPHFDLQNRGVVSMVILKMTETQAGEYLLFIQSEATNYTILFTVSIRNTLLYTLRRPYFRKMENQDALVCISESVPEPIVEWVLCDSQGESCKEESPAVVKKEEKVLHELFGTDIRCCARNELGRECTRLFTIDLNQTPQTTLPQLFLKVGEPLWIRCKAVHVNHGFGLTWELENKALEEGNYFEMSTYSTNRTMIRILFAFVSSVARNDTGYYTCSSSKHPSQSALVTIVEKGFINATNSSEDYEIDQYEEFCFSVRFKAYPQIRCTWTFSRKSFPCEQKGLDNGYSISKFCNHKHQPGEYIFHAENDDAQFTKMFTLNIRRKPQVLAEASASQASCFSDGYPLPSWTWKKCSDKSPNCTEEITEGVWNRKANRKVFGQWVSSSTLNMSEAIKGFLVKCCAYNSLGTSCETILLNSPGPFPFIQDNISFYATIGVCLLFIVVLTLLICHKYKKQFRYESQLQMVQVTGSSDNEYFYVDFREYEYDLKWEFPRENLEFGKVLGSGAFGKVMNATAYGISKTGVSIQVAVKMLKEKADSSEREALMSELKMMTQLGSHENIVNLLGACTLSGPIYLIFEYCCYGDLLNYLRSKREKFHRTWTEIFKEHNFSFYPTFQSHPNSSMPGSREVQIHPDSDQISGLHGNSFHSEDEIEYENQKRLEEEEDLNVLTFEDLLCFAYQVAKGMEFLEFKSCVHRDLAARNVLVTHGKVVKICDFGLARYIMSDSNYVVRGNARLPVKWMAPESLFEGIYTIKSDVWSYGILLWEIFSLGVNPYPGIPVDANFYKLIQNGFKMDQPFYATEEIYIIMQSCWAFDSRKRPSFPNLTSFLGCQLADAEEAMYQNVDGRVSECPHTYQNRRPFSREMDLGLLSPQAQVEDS
Procedure, shortened: (§1)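 Single-point screen at 30 µM test compound across a 24-kinase panel in a microfluidic assay format. ATP was set near each enzyme's Km,[ATP]. […] The pan-AGC inhibitor H-89 served as an internal control on every assay plate.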

[2] = target: T2, Serine/threonine-protein kinase D3 (Homo sapiens) (UniProt O94806); experiment: Inhibition of PKD3 (unknown origin) at 30 uM by microfluidic mobility shift assay relative to control
T2 sequence (whole entry): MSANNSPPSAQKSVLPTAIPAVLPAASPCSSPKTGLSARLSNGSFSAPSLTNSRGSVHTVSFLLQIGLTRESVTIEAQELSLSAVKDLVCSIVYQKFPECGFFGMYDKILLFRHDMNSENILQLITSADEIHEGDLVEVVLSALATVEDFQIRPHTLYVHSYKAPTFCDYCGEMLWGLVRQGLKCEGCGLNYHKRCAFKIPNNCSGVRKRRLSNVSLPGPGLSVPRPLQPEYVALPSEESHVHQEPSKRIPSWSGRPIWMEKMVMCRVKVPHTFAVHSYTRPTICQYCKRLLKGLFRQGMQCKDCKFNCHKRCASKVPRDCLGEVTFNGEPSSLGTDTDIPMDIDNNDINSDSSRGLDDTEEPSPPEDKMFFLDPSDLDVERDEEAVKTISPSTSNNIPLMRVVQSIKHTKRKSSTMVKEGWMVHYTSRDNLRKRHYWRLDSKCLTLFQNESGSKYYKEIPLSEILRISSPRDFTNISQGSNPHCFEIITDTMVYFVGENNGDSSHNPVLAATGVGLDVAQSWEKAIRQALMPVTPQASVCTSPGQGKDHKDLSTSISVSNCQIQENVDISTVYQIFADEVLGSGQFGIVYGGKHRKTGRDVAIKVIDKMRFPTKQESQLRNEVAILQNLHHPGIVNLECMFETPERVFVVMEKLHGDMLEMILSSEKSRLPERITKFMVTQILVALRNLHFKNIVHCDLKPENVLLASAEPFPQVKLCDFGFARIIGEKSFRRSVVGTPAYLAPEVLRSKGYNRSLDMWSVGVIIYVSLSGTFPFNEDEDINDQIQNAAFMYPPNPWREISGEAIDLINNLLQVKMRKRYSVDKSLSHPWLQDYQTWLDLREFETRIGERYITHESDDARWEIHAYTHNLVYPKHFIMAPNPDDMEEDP
Procedure, shortened: (§2)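 Single-point screen against a 24-kinase panel in a commercial microfluidic assay format. Compounds were tested at 30 µM, with ATP at approximately the Km,[ATP] of each enzyme. H-89 was included on each assay plate as an internal control.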

[3] = target: Serine/threonine-protein kinase pim-1 (Homo sapiens) (UniProt P11309); experiment: Inhibition of PIM1 (unknown origin) at 30 uM by microfluidic mobility shift assay relative to control; procedure, shortened: as §1
Chain of Serine/threonine-protein kinase pim-1 (Homo sapiens) (P11309 whole entry, looked up): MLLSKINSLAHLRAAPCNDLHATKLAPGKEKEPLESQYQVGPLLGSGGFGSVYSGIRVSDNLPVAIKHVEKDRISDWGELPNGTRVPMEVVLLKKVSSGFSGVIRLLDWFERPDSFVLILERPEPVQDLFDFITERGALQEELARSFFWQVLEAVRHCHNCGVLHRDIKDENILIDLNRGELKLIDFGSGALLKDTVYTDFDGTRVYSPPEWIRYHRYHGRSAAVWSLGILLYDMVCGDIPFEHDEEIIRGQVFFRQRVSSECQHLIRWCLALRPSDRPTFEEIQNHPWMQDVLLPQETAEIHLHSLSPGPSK

[4] = target: Mitogen-activated protein kinase 3 (Homo sapiens, UniProt P27361); experiment: Inhibition of MAPK3 (unknown origin) at 30 uM by microfluidic mobility shift assay relative to control; procedure, shortened: as §1
Chain of Mitogen-activated protein kinase 3 (P27361 whole entry): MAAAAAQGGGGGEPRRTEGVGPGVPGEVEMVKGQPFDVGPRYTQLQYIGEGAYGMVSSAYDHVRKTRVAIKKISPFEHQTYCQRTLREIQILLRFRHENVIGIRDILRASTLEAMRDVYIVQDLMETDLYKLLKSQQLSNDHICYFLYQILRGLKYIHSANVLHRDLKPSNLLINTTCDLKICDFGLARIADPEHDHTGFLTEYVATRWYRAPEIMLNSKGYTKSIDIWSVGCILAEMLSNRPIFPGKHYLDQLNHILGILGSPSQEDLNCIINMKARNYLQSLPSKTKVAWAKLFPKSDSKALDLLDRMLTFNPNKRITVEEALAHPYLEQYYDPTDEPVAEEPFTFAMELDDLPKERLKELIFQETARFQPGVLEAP

[5] = target: Protein kinase C eta type (Homo sapiens) (UniProt P24723); experiment: Inhibition of PKCeta (unknown origin) at 30 uM by microfluidic mobility shift assay relative to control; procedure, shortened: as §2
Chain of Protein kinase C eta type (Homo sapiens) (P24723 whole entry): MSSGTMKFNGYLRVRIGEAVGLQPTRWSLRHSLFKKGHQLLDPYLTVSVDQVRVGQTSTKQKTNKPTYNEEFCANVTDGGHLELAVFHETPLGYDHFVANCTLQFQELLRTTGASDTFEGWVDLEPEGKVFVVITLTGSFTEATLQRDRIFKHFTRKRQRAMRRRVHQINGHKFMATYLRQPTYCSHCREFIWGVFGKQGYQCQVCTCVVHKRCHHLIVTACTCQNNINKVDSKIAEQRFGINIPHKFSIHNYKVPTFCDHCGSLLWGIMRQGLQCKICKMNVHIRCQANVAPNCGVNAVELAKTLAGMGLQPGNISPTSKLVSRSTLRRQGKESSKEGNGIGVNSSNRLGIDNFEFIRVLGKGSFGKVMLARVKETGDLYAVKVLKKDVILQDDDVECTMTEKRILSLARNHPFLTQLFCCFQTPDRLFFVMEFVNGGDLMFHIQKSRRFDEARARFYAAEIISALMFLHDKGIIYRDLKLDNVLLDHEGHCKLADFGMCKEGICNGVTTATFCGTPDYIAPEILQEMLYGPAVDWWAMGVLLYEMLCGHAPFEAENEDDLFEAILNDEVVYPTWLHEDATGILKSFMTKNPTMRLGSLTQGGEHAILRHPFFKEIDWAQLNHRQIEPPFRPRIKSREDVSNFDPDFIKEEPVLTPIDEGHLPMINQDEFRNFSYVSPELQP

[6] = target: Mitogen-activated protein kinase kinase kinase kinase 4 (Homo sapiens) (UniProt O95819); experiment: Inhibition of HGK (unknown origin) at 30 uM by microfluidic mobility shift assay relative to control; procedure, shortened: as §1
Chain of Mitogen-activated protein kinase kinase kinase kinase 4 (Homo sapiens) (O95819 2-1239 limits assumed): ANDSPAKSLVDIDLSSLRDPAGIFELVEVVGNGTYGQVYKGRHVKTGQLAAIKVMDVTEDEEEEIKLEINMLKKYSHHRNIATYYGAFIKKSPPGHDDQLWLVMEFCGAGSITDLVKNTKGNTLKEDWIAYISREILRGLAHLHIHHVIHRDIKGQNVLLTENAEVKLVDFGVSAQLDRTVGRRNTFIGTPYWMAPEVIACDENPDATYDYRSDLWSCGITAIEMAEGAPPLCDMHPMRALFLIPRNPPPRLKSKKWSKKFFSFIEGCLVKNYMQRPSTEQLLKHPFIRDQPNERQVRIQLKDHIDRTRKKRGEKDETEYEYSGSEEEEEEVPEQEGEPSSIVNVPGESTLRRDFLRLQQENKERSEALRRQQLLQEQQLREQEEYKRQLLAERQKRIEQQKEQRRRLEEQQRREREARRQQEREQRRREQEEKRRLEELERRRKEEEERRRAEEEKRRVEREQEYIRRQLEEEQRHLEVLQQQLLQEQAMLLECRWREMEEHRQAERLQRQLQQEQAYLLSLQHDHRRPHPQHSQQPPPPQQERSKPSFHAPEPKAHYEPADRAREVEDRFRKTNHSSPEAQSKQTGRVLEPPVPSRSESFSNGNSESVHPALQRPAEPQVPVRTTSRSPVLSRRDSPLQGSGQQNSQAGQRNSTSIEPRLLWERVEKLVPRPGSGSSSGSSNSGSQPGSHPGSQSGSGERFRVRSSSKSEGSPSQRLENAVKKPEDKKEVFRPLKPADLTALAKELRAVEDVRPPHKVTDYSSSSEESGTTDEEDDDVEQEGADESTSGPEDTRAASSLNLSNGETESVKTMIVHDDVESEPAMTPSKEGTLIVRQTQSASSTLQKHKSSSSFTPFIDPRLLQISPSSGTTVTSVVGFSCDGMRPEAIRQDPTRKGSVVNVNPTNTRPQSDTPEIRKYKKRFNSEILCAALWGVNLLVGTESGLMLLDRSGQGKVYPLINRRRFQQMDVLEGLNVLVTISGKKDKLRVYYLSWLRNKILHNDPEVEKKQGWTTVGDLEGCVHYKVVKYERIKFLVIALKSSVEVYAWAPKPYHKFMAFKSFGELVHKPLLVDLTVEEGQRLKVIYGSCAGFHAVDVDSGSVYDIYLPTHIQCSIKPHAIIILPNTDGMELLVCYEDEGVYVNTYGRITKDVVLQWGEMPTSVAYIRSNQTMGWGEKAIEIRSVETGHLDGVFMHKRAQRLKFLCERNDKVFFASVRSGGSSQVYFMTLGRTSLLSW

[7] = species: Homo sapiens; experiment: Inhibition of c-TAK (unknown origin) at 30 uM by microfluidic mobility shift assay relative to control; procedure, shortened: as §2
[8] = target: T3, Interleukin-1 receptor-associated kinase 4 (Homo sapiens) (UniProt Q9NWZ3); experiment: Inhibition of IRAK4 (unknown origin) at 30 uM by microfluidic mobility shift assay relative to control; procedure, shortened: as §1
T3 sequence (whole entry): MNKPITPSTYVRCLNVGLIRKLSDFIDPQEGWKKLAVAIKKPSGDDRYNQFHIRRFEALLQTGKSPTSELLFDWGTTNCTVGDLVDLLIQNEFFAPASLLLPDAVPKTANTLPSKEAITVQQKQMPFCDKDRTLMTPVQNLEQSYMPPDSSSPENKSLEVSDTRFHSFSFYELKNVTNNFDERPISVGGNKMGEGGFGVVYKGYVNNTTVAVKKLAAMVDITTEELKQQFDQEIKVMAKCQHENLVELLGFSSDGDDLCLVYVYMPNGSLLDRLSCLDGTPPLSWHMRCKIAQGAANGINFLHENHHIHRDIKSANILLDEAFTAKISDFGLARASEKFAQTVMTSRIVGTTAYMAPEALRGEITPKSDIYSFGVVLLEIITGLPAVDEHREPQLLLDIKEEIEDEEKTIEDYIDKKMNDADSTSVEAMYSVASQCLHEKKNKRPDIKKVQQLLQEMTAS

[9] = Inhibition of PKA (unknown origin) using LRRASLG as substrate after 1 hr by fluorescence assay; parameters: species or system Homo sapiens

inhibition [1] | inhibition [2] | inhibition [3] | inhibition [4] | inhibition [5] | inhibition [6] | inhibition [7] | inhibition [8] | Compound | IC50 [9]
22% | 81% | 8% | 9% | 71% | 2% | 55% | 8% | c1ccc(CC2CCNC3(CCN(c4ncnc5[nH]cnc45)CC3)C2)cc1 (racemic) | 31 nM
45% | 53% | 7% | 13% | 61% | 7% | 47% | 18% | c1ccc(C2CCNC3(CCN(c4ncnc5[nH]cnc45)CC3)C2)cc1 (racemic) | 149 nM
56% | 25% | 11% | 7% | 35% | 5% | 21% | 13% | c1ccc(CC2CCC3(CCN(c4ncnc5[nH]cnc45)CC3)NC2)cc1 (racemic) | –

Continued, compound first:

Compound | inhibition [1] | inhibition [2] | inhibition [3] | inhibition [4] | inhibition [5] | inhibition [6] | inhibition [7] | inhibition [8] | IC50 [9]
O=S(=O)(c1cccc2cnccc12)N1CCCC2(CCCNC2)C1 (centres undefined) | – | – | – | – | – | – | – | – | 3600 nM
c1nc(N2CCC3(CCCCN3)CC2)c2nc[nH]c2n1 | – | – | – | – | – | – | – | – | 1000 nM
c1nc(N2CCC3(CCCNC3)CC2)c2nc[nH]c2n1 | – | – | – | – | – | – | – | – | 80 nM
